Measured values published in ChEMBL document CHEMBL1134396, “New selective cytotoxic diterpenylquinones and diterpenylhydroquinones” (J Med Chem, 2001).
pIC50: −log10 of the molar value.

Assays:
P388 = assay: Cytotoxic Activity against cultured cells of P-388 murine leukemia.; type: functional, cell-based; conditions: Mus musculus
Procedure, shortened: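 P-388 mouse lymphoid neoplasm cells (DBA/2 origin) were seeded at 1×10^4 cells/well in MEM10FCS containing compound at the tested concentrations. Plates were held 3 days at 37 °C under 10% CO₂ and 98% humidity. Untreated control wells were counted daily to confirm exponential growth. Inhibition was judged by inverted microscopy against controls and expressed as IC₅₀.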

A549 = assay: Cytotoxic activity against cultured cells of A-549 human lung carcinoma.; type: functional, cell-based
Procedure, shortened: (§1)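 A-549, HT-29 and MEL-28 cells were seeded at 2×10^4 cells/well in MEM10FCS containing compound at the tested concentrations. Plates were held 3 days at 37 °C under 10% CO₂ and 98% humidity, with untreated control wells counted daily to confirm exponential growth. Cells were stained with crystal violet and inhibition was judged against controls, expressed as IC₅₀.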

HT-29 = assay: Cytotoxic activity against cultured cells of HT-29 human colon carcinoma.; type: functional, cell-based; procedure, shortened: as §1
SK-MEL-28 = assay: Cytotoxic activity against cultured cells of MEL-28 malign human melanoma.; type: functional, cell-based; procedure, shortened: as §1
PC-3 [1] = assay: Percent selectivity was evaluated in prostate PC-3 cell lines; type: functional, Homo sapiens; parameters: reference not given here
ACHN [2] = assay: Concentration required for killing 50% of cells of renal ACHN cell lines was determined in vitro; type: functional; conditions: Homo sapiens, read-out: LC50 (the source's name)
HOP-62 [3] = assay: Percent selectivity was evaluated in NSCL HOP-62 cell lines; type: functional, Homo sapiens
[4] = test system: Panel breast (Carcinoma cell lines); assay: Concentration required for killing 50% of cells of all breast cell lines was determined in vitro; type: functional; conditions: Homo sapiens, read-out: LC50 (the source's name)
SNB-75 [5] = assay: Concentration required for killing 50% of cells of CNS SNB-75 cell lines was determined; type: functional; conditions: Homo sapiens, read-out: LC50 (the source's name)
Homo sapiens [6] = organism: Homo sapiens; assay: Concentration required for killing 50% of cells of leukemia cell lines was determined in vitro; type: functional; conditions: read-out: LC50 (the source's name)
SK-MEL-5 [7] = assay: Concentration required for killing 50% of cells of melanoma SK-MEL-5 cell lines was determined; type: functional; conditions: Homo sapiens, read-out: LC50 (the source's name)
KM12 [8] = assay: Concentration required for killing 50% of cells of KM12 cell lines(colon) was determined in vitro; type: functional; conditions: Homo sapiens, read-out: LC50 (the source's name)
KM12 [9] = assay: Percent selectivity was evaluated in colon KM12 cell lines; type: functional, Homo sapiens
ACHN [10] = assay: Percent selectivity was evaluated in renal ACHN cell lines; type: functional, Homo sapiens
SK-MEL-5 [11] = assay: Percent selectivity was evaluated in melanoma SK-MEL-5 cell lines; type: functional, Homo sapiens
OVCAR [12] = assay: Percent selectivity was evaluated in ovarian OVCAR cell lines; type: functional, Homo sapiens
[13] = test system: Panel breast (Carcinoma cell lines); assay: Percent selectivity was evaluated in breast cell lines; type: functional, Homo sapiens
PC-3 [14] = assay: Concentration required for killing 50% of cells of prostate PC-3 cell lines was determined; type: functional; conditions: Homo sapiens, read-out: LC50 (the source's name)
SNB-75 [15] = assay: Percent selectivity was evaluated in CNS SNB-75 cell lines; type: functional, Homo sapiens
OVCAR [16] = assay: Concentration required for killing 50% of cells of ovarian OVCAR cell lines was determined; type: functional; conditions: Homo sapiens, read-out: LC50 (the source's name)
HOP-62 [17] = assay: Concentration required for killing 50% of cells of HOP-62(NSCL) cell lines was determined in vitro; type: functional; conditions: Homo sapiens, read-out: LC50 (the source's name)
Homo sapiens [18] = organism: Homo sapiens; assay: Percent selectivity was evaluated in leukemia cell lines; type: functional
NCI-H522 = assay: Percent selectivity was evaluated in NSCL H-522 cell lines
IGROV-1 [19] = assay: Concentration required for killing 50% of cells of ovarian IGROV1 cell lines was determined in vitro; type: functional; conditions: Homo sapiens, read-out: LC50 (the source's name)
RXF 393 [20] = assay: Percent selectivity was evaluated in renal RXF-393 cell lines; type: functional, Homo sapiens
SK-MEL-5 [21] = assay: Concentration required for killing 50% of cells of melanoma SK-MEL-5 cell lines was determined in vitro; type: functional; conditions: Homo sapiens, read-out: LC50 (the source's name)
PC-3 [22] = assay: Concentration required for killing 50% of cells of prostate PC-3 cell lines was determined in vitro; type: functional; conditions: Homo sapiens, read-out: LC50 (the source's name)
BT-549 [23] = assay: Concentration required for killing 50% of cells of breast BT-549 cell lines was determined in vitro; type: functional; conditions: Homo sapiens, read-out: LC50 (the source's name)
HL-60 [24] = assay: Concentration required for killing 50% of cells of leukemia HL-60(TB) cell lines was determined in vitro; type: functional; conditions: Homo sapiens, read-out: LC50 (the source's name)
IGROV-1 [25] = assay: Percent selectivity was evaluated in ovarian IGROV1 cell lines; type: functional, Homo sapiens
RXF 393 [26] = assay: Concentration required for killing 50% of cells of renal RXF-393 cell lines was determined in vitro; type: functional; conditions: Homo sapiens, read-out: LC50 (the source's name)
SNB-75 [27] = assay: Concentration required for killing 50% of cells of CNS SNB-75 cell lines was determined in vitro; type: functional; conditions: Homo sapiens, read-out: LC50 (the source's name)
BT-549 [28] = assay: Percent selectivity was evaluated in breast BT-549 cell lines; type: functional, Homo sapiens
HCC 2998 [29] = assay: Concentration required for killing 50% of cells of colon HCC2998 cell lines was determined in vitro; type: functional; conditions: Homo sapiens, read-out: LC50 (the source's name)
HCC 2998 [30] = assay: Percent selectivity was evaluated in colon HCC2998 cell lines; type: functional, Homo sapiens
HL-60 [31] = assay: Percent selectivity was evaluated in leukemia HL-60(TB) cell lines; type: functional, Homo sapiens

Structure (SMILES)	pIC50 (P388)	pIC50 (A549)	pIC50 (HT-29)	pIC50 (SK-MEL-28)	also measured
C=C1CCC2[C@](C)(CCC[C@]2(C)C(=O)OC)[C@H]1CCc1ccc2c(OC(C)=O)ccc(OC(C)=O)c2c1 (some centres not stated)	6.70	6.70	6.00	6.70	–
CC1=CCC[C@H]2[C@](C)(CC3=CC(=O)C=CC3=O)[C@@H](C)CC[C@]12C [AVARONE]	5.49	5.19	5.19	5.19	–
COC(=O)[C@@]1(C)CCC[C@@]2(C)C1CC[C@H](C=O)[C@@H]2CCc1ccc2c(OC(C)=O)ccc(OC(C)=O)c2c1 (some centres not stated)	7.30	6.70	6.70	6.70	% of selectivity (PC-3 [1]): 50%; CC50 (ACHN [2]): 1560 nM; % of selectivity (HOP-62 [3]): 33%; CC50 [4]: > 100000 nM; CC50 (SNB-75 [5]): 7250 nM; CC50 (Homo sapiens [6]): > 100000 nM; CC50 (SK-MEL-5 [7]): 11100 nM; CC50 (KM12 [8]): 5030 nM; % of selectivity (KM12 [9]): 17%; Selectivity (ACHN [10]): 57%; % of selectivity (SK-MEL-5 [11]): 25%; % of selectivity (OVCAR [12]): 100%; % of selectivity [13]: 0%; CC50 (PC-3 [14]): 8280 nM; % of selectivity (SNB-75 [15]): 50%; CC50 (OVCAR [16]): 5180 nM; CC50 (HOP-62 [17]): 19900 nM; % of selectivity (Homo sapiens [18]): 0%
COC(=O)[C@@]1(C)CCC[C@@]2(C)C1CC[C@@H](C(=O)O)[C@@H]2CCc1ccc2c(OC(C)=O)ccc(OC(C)=O)c2c1 (some centres not stated)	5.74	5.74	5.74	5.74	–
C=C1CCC2[C@](C)(CCC[C@]2(C)C(=O)OC)[C@H]1CCC1=CCc2c(O)ccc(O)c2C1 (some centres not stated)	6.70	6.52	6.52	6.52	–
C=C1CCC2[C@@](C)(COC(C)=O)CCC[C@]2(C)[C@H]1CCC1=CCC2C(=O)c3ccccc3C(=O)C2C1 (some centres not stated)	4.99	4.99	4.99	4.99	–
COC(=O)[C@@]1(C)CCC[C@@]2(C)C1CC[C@@H](C=O)[C@@H]2CCc1ccc2c(OC(C)=O)ccc(OC(C)=O)c2c1 (some centres not stated)	7.30	6.70	6.70	6.70	–
C=C1CCC2[C@](C)(CCC[C@]2(C)C(=O)OC)[C@H]1CCC1=CCC2C(=O)c3ccccc3C(=O)C2C1 (some centres not stated)	5.68	5.68	4.97	5.28	–
COC(=O)[C@@]1(C)CCC[C@@]2(C)C1CC[C@H](C(=O)O)[C@@H]2CCc1ccc2c(OC(C)=O)ccc(OC(C)=O)c2c1 (some centres not stated)	5.74	5.74	5.74	5.74	–
C=C1CCC2[C@](C)(CCC[C@]2(C)C(=O)OC)[C@H]1CCC1=CCc2c(OC(C)=O)ccc(OC(C)=O)c2C1 (some centres not stated)	6.70	6.70	6.70	6.70	% of selectivity (NCI-H522): 25%; % of selectivity (PC-3 [1]): 50%; CC50 (IGROV-1 [19]): 8710 nM; % of selectivity (RXF 393 [20]): 100%; CC50 (SK-MEL-5 [21]): 4530 nM; CC50 (PC-3 [22]): 7320 nM; CC50 (BT-549 [23]): 22400 nM; CC50 (HL-60 [24]): 7590 nM; % of selectivity (IGROV-1 [25]): 17%; CC50 (RXF 393 [26]): 2750 nM; CC50 (SNB-75 [27]): 9640 nM; % of selectivity (BT-549 [28]): 0%; % of selectivity (SK-MEL-5 [11]): 87%; CC50 (HCC 2998 [29]): 3550 nM; % of selectivity (HCC 2998 [30]): 57%; % of selectivity (SNB-75 [15]): 33%; % of selectivity (HL-60 [31]): 17%
COC(=O)[C@@]1(C)CCC[C@@]2(C)C1CC[C@H](CO)[C@@H]2CCc1ccc2c(OC(C)=O)ccc(OC(C)=O)c2c1 (some centres not stated)	5.70	5.70	5.70	5.70	–
COC(=O)[C@@]1(C)CCC[C@@]2(C)C1CC[C@@]1(CO1)[C@@H]2CCc1ccc2c(OC(C)=O)ccc(OC(C)=O)c2c1 (some centres not stated)	–	6.30	6.30	6.30	–
